NSD2 HMT inh – NSD2 histone methyltransferase inhibitors, primary screen, biochemical, AlphaScreen, single concentration, set 2; NSD2 peptide methylation, 120 min; 310,000 tested, 0.54% active; inhibition, % at 12.5 µM; in the data active = inhibition above about 50%
TDP2 inh – human TDP2 enzyme inhibitors, primary screen, biochemical, epi absorbance, recombinant enzyme | Tyrosyl-DNA phosphodiesterase 2 (Homo sapiens), O95551 | T5PNP hydrolysis, p-nitrophenol absorbance 415 nm | inhibition, % at 12.8 µM | 370,000 tested, 0.34% active;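 active = inhibition above the mean of all tested compounds plus 3 SD, set per campaign, cut at about 25% in these data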
Target sequence (O95551 whole entry, looked up): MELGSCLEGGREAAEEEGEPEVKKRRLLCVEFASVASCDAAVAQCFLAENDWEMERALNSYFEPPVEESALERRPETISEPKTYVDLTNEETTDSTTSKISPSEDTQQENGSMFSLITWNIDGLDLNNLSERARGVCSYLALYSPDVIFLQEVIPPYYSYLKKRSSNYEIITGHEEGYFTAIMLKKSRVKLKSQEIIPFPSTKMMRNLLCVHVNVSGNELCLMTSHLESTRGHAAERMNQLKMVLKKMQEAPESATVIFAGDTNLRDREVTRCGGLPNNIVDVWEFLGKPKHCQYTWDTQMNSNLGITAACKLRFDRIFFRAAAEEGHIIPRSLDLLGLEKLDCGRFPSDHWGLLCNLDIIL
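Evaluation: % inhibition relative to enzyme-containing and enzyme-free wells. Material: recombinant human TDP2. Benchmarks: enzyme-free and DMSO wells. Timing: enzyme reaction with compound for 2 h at 37 °C. Compound dosing: 12.8 µM only. Measured by: p-Nitrophenol epi absorbance. Reagent: T5PNP substrate at 5 mM, a TopII-DNA adduct mimic. Replication: single well per compound.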
Fh CTSL1 inh – Fasciola hepatica cathepsin L1 inhibitors, primary screen, counter-screen for PFM18AAP inhibitor project, biochemical, QFRET, fluorogenic peptide substrate | recombinant F. hepatica cathepsin L1, Z-Leu-Arg-MCA fluorescence | AID 1906, 2009 | inhibition, % at 5.96 µM | 300,000 tested, 0.49% active;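 active = inhibition above the mean of all tested compounds plus 3 SD, set per screening campaign, cut at about 17% in these data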
UBC9 SUMO inh – inhibitors of in vitro SUMOylation cascade, primary screen, biochemical, HTRF, uHTS; SUMO-conjugating enzyme UBC9 (Homo sapiens), P63279; HTRF SUMOylation assay, SAE1/SAE2 + UBC9; inhibition, % at 35 µM; 290,000 tested, 0.36% active; AID 2006, 2009; in the data active = inhibition above about 50%, passing the limit was not always enough
Target sequence (P63279 whole entry, looked up): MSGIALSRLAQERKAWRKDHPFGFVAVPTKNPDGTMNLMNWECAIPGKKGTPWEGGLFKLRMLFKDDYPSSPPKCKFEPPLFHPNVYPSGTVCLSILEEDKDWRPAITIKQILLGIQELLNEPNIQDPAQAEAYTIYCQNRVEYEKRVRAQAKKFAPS
Alpha artifact – AlphaScreen signal interference with preloaded methylated product, dose response, artefact control for NSD2 inhibitor project, biochemical, cherry-picked samples; AC35, µM (top dose mostly 10 µM); 1,500 tested, 9.4% active; AlphaScreen artifact counterscreen, preloaded methylated H4 peptide; shares compounds with NSD2 HMT inh; AID 1053174, 2014; call rule not given here
Hits are given with their value; - = inactive; . = no result given; + = active, no number. An excerpt weighted towards active compounds, which were near 1.2% of everything screened.

SMILES	NSD2 HMT inh	TDP2 inh	Fh CTSL1 inh	UBC9 SUMO inh	Alpha artifact
Cc1ccc(N(CC(=O)N2CCCCCC2)S(C)(=O)=O)cc1	-	-	.	.	.
COc1cc(-c2nnn(Cc3ccccc3C)n2)cc(OC)c1OC	54	-	-	-	-
COc1ccc(CCC(=O)Nc2ccc(S(=O)(=O)Nc3nccc(C)n3)cc2)cc1	76	-	-	-	-
O=C1C=CC(=O)c2c(O)c(N3CCN(CCO)CC3)c(Cl)c(O)c21	103.2	-	.	.	-
Cc1cccc(N2C(=O)CC(N3CCOCC3)C2=O)c1 (configuration not stated)	-	-	-	-	.
Cc1nc(NCCCN2CCOCC2)c2cnn(-c3ccccc3)c2n1	-	-	.	.	.
O=C(NCc1cccnc1)c1csc([C@@H]2O[C@H](CO)[C@H](O)[C@H](O)[C@H]2O)n1	-	-	.	.	.
COc1ccc(C(=O)Nc2ccc3[nH]ccc3c2)cc1	-	-	-	.	.
Cn1c(N2CCC(C(N)=O)CC2)nc2c1c(=O)n(Cc1ccc(Cl)cc1)c(=O)n2C	-	-	-	-	.
O=[N+]([O-])c1cccc(NC(=S)N2CCOCC2)c1	85	-	-	-	-
CCCn1c(CCl)nc2cc(S(=O)(=O)N3CCOCC3)ccc21	-	-	.	.	.
O=C(c1ccc(N2C(=O)CCC2=O)cc1)N1CCCSC1=Nc1ccccc1	.	-	.	.	.
CC(=O)NC1CCCCN(C)C1=O (configuration not stated)	.	-	.	.	.
CCCCN(C(=O)c1cc(Cl)nc2ccccc12)c1c(N)n(CCCC)c(=O)[nH]c1=O	-	-	-	.	.
CC(C)c1cccc(C(C)C)c1NC(=O)c1ccc(-c2cc(Cl)ccc2Cl)o1	.	-	.	.	.
N#Cc1ccc(COC(=O)c2cc(=O)c3ccccc3o2)cc1	-	-	-	-	.
CC(=O)N1CCc2cc(Br)cc(S(=O)(=O)NCCCN(C)Cc3ccccc3)c21	125	-	-	-	-
O=C(O)CN1C(=O)/C(=C\c2cc(Br)ccc2OCc2ccc(F)cc2)SC1=S	103.9	-	-	-	-
CC1CN(c2nc3c(c(=O)n(Cc4ccc(Cl)cc4)c(=O)n3C)n2C)CC(C)O1 (configuration not stated)	116.0	-	-	-	-
COC(=O)N1C[C@H](OCc2ccccc2)[C@H]2C[C@@H]1c1ccccc1O2	.	-	.	.	.
CNCCCC1c2ccccc2C=Cc2ccccc21	.	-	-	-	.
O=C(O)CN1C(=O)/C(=C\c2ccccc2OCc2ccc(F)cc2)SC1=S	-	-	-	-	.
Cc1cc(Cl)ccc1OCCCC(=O)N1CCOCC1	72	-	-	-	-
O=C(NC(=S)Nc1ccccc1[N+](=O)[O-])c1cncc(Br)c1	-	-	-	-	.
COc1ccc(N2C(=O)C(Cl)=C(N3CCOCC3)C2=O)cc1	-	-	-	-	.
SMILES	NSD2 HMT inh	TDP2 inh	Fh CTSL1 inh	UBC9 SUMO inh	Alpha artifact
O=S(=O)(c1ccc2c(c1)nc1n2CCC1)N1CCOCC1	92	-	-	-	-
COC(=O)[C@H](Cc1ccccc1)NC(=O)CC[C@H]1O[C@@H](n2ccc(=O)[nH]c2=O)[C@H](O)[C@@H]1O	.	-	.	.	.
CNCCOc1ccccc1-c1ccccc1	76.2	-	-	-	-
COCCCN1CC(=O)N2C(c3cccc(C)c3)c3[nH]c4ccccc4c3C[C@H]2C1=O (some centres not stated)	-	-	-	-	.
O=C(CC1C(=O)N(c2ccccc2)C(=S)N1c1ccccc1)c1ccc(Br)cc1 (configuration not stated)	50.4	-	-	-	-
COCCN1CC(=O)N2C(c3cccc(C)c3)c3[nH]c4ccccc4c3C[C@H]2C1=O (some centres not stated)	52	-	-	-	-
O=C(NC1CCCC1)c1cc(-c2ccc(Cl)cc2Cl)on1	88.6	-	-	-	-
O=C(CN1CCOCC1)Nc1ccc(Oc2ccccc2)cc1	53	-	-	-	-
COc1ccc(NC(=O)CC2C(=O)NCCN2C(=O)c2ccc(N(C)C)cc2)cc1 (configuration not stated)	64.0	-	-	-	-
Cc1ccc(-n2c(-c3ccccc3)c[n+]3c2CCc2ccccc2-3)c(C)c1	-	-	-	-	.
Cn1c(N2CCCC2)nc2c1c(=O)n(Cc1ccc(Cl)cc1)c(=O)n2C	105.2	-	-	-	-
CCNCc1cc(Br)c(OCC(=O)Nc2ccccc2)c(OC)c1	-	-	-	-	.
CCOC(=O)CN1C(=O)C(=O)N(Cc2c(Cl)cccc2Cl)C1=O	-	-	-	-	.
CCCCn1c(N)c(N(CCC(C)C)C(=O)COC(=O)c2ccc([N+](=O)[O-])s2)c(=O)[nH]c1=O	53	-	.	.	-
CCn1c(COc2ccccc2)nnc1SCC(=O)CC(=O)Nc1ccccc1OC	-	-	-	-	.
COc1ccc(CN(C(=O)c2cccc(OC)c2)C2CCS(=O)(=O)C2)cc1 (configuration not stated)	52	-	-	-	-
CSc1nsc(SCC(=O)Nc2cccc(C(=O)O)c2)n1	-	-	-	-	.
O=C(c1ccc(S(=O)(=O)N2CCOCC2)cc1)N(c1cccc(Cl)c1)C1C=CS(=O)(=O)C1 (configuration not stated)	83	-	-	-	-
COC(=O)[C@]12C[C@H](CC(=O)NCc3cccc(C(F)(F)F)c3)C(=O)N(Cc3cccc4ccccc34)C1=C[C@H](C1CCCC1)O[C@@H]2C	.	-	.	.	.
COC(=O)c1ccc(-n2c(C)ccc2-c2ccccc2)cc1	-	-	-	-	.
COc1ccccc1N=Nc1ccc(O)c2ncccc12	94.3	-	-	-	-
CN1CCCCCC1=Nc1ccc([N+](=O)[O-])cc1	56.7	-	-	.	-
COc1ccccc1-c1noc2c1C(=O)N(C(=O)OC(C)(C)C)CC2	.	-	.	.	.
O=C(CCN1CCOCC1)NCC1COc2ccccc2O1 (configuration not stated)	56.3	-	-	-	-
CCN1CCc2nc3ccccc3c(C(=O)Nc3ccc(NC(C)=O)cc3)c2C1	59.2	-	-	-	-
Cc1nnc(Sc2cc(NCCO)c([N+](=O)[O-])c3nonc23)s1	60	-	.	-	-
O=C(/C=C/c1ccc(-c2ccccc2)cc1)NCc1cccnc1	62.1	-	-	-	-
O=C(Nc1cc(S(=O)(=O)Nc2ccccc2F)ccc1Cl)c1ccc(F)cc1F	88.9	-	.	.	-
CN(C)c1ccc(N=c2sc3ccccc3n2C)cc1	57.1	-	-	-	8.9µM
COc1cc(/C=C2\C(=N)N3N=C(S(C)(=O)=O)SC3=NC2=O)ccc1OC(=O)c1cccs1	62	-	-	-	-
